Published values of several laboratories.

Compound	system	conditions	quantity	value
c1cc([C@H]2CC[C@]3(CC2)OO[C@]2(O3)C3CC4CC(C3)CC2C4)ccc1OCCN1CCOCC1	human, plasma	oral, 800 mg, patients	Cmax	1710 ng/mL
N=C(N)NCCC[C@@H](NC(=O)[C@@H](N)Cc1ccccc1)C(=O)N[C@@H](Cc1ccccc1)C(=O)N[C@@H](CCCCN)C(N)=O	human, plasma	subcutaneous, 15 mg, patients	Cmax	886 ng/mL
Cc1nc2c(=O)n(C)c(=O)nc-2n(C)n1	Caco-2		efflux ratio	1
COc1ccc2[nH]cc(CCNc3nccc(Nc4cccc5c4ccn5C)n3)c2c1	mouse, plasma	oral, 28.6 mg/kg	Tmax	0.25 h
C[C@]12CC[C@H](n3ccnc3)CC1=CC[C@@H]1[C@@H]2CC[C@]2(C)C(n3cnc4ccccc43)=CC[C@@H]12.Cl	male CD-1 mouse, plasma	oral, 10 mg/kg	Tmax	13.3 h
CC(=C/C=C/C(C)=C/C(=O)O)/C=C1\CCCc2ccccc21	human, plasma	oral, 10 mg, single dose, fasted, healthy volunteers	Cmax	55.9 ng/mL
C=CCNc1c(O)cc2c(O)c1C[C@@H](C)C[C@H](OC)[C@H](O)[C@@H](C)/C=C(\C)[C@H](OC(N)=O)[C@@H](OC)/C=C\C=C(/C)C(=O)N2	human, plasma	intravenous, 400 mg/m², patients, infusion	Cmax	7800 ng/mL
C/N=c1\nc(-c2ccccc2)n(-c2ccccc2)s1	Caco-2	20 µM, 95 min	efflux ratio	0.962
NCC(=O)Nc1ccc(-n2nc(C(F)(F)F)cc2-c2ccc3c(ccc4ccccc43)c2)cc1	mouse, plasma	oral, 80 mg/kg, single dose	Tmax	10 h
Cc1ccccc1C(=O)NN=Cc1ccc(O)c(Br)c1	mouse, plasma	intraperitoneal, 0.8 mg/kg	Tmax	0.5 h
CC[C@H](C)[C@H](NC(=O)[C@H](CC(C)C)NC(=O)[C@H](Cc1c[nH]c2ccccc12)NC(=O)[C@H](CCC(N)=O)NC(=O)[C@@H](NC(=O)[C@H](Cc1ccccc1)NC(=O)[C@H](C)NC(=O)[C@H](CCCCNC(=O)COCCOCCNC(=O)COCCOCCNC(=O)CC[C@H](NC(=O)CCCCCCCCCCCCCCCCCCC(=O)O)C(=O)O)NC(=O)[C@H](CCC(N)=O)NC(=O)[C@H](C)NC(=O)[C@@H](NC(=O)[C@H](CCCCN)NC(=O)[C@H](CC(=O)O)NC(=O)[C@H](CC(C)C)NC(=O)C(C)(C)NC(=O)[C@@H](NC(=O)[C@H](CO)NC(=O)[C@H](Cc1ccc(O)cc1)NC(=O)[C@H](CC(=O)O)NC(=O)[C@H](CO)NC(=O)[C@@H](NC(=O)[C@H](Cc1ccccc1)NC(=O)[C@@H](NC(=O)CNC(=O)[C@H](CCC(=O)O)NC(=O)C(C)(C)NC(=O)[C@@H](N)Cc1ccc(O)cc1)[C@@H](C)O)[C@@H](C)O)[C@@H](C)CC)[C@@H](C)CC)C(C)C)C(=O)N[C@@H](C)C(=O)NCC(=O)NCC(=O)N1CCC[C@H]1C(=O)N[C@@H](CO)C(=O)N[C@@H](CO)C(=O)NCC(=O)N[C@@H](C)C(=O)N1CCC[C@H]1C(=O)N1CCC[C@H]1C(=O)N1CCC[C@H]1C(=O)N[C@@H](CO)C(N)=O	human, plasma	subcutaneous, 0.5 mg, multiple doses, healthy volunteers	Cmax	77.8 ng/mL
N=c1c2c(-c3ccccc3)c(-c3ccccc3)n(Cc3ccccc3)c2ncn1[C@H]1CC[C@H](O)CC1	male cynomolgus monkey, plasma	intravenous, 0.5 mg/kg, single dose	Vd	1.5 L/kg
